Common to all, as to assay type: cell-based
Test [1] addresses T1, Muscarinic acetylcholine receptor M1 (Homo sapiens, UniProt P11229).
T1 sequence (P11229 whole entry): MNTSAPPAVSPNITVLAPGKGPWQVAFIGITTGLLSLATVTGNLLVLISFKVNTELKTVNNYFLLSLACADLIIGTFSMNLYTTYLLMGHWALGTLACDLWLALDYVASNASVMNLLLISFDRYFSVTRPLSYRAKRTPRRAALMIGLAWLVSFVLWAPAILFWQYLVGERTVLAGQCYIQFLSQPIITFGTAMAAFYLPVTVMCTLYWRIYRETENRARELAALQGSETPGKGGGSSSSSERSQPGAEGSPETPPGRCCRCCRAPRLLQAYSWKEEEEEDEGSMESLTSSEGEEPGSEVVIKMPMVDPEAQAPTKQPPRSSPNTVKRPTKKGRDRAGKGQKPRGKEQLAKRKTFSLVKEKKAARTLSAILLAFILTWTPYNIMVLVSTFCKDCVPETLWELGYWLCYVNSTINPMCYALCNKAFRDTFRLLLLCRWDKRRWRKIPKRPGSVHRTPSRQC
Description: Displacement of [3H]-NMS from human muscarinic M1 receptor expressed in CHO-K9 cells after 3 hrs by microbeta2 scintillation counting method. A digest of the protocol:
(§1)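 [3H]NMS competition binding on intact CHO-hMxR cells in L15 medium with 1% BSA, 3 h at 22 ± 1 °C with gentle shaking. [3H]NMS was 0.2 nM (M1, M2, M3), 0.1 nM (M4) or 0.3 nM (M5). […] Cells were lysed in urea/acetic acid/Triton and counted by liquid scintillation. Ki from Cheng-Prusoff. Triplicates, ≥3 experiments.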

Test [2] deals with T2, Muscarinic acetylcholine receptor M2 (Homo sapiens, UniProt P08172).
T2 sequence (P08172 whole entry): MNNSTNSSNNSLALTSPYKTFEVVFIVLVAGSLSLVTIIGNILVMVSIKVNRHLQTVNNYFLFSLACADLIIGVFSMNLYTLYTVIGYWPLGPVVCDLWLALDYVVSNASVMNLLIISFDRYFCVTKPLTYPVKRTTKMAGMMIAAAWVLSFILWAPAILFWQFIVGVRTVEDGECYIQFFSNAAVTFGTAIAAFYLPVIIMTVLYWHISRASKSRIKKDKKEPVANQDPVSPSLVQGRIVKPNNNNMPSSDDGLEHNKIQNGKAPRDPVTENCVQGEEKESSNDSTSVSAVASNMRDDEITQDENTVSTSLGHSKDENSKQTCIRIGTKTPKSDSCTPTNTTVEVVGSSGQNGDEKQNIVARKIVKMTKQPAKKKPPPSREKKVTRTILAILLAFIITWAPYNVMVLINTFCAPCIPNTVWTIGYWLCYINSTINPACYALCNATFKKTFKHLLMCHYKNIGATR
Description: Displacement of [3H]-NMS from human muscarinic M2 receptor expressed in CHO-K9 cells after 3 hrs by microbeta2 scintillation counting method. The essentials:
as §1
On the technique in general: Loss of bound radioactivity is the signal in a displacement assay; it reports binding, not function.

Test [3] addresses Muscarinic acetylcholine receptor M3 (Homo sapiens, UniProt P20309). Description: Displacement of [3H]-NMS from human muscarinic M3 receptor expressed in CHO-K9 cells after 3 hrs by microbeta2 scintillation counting method. A digest of the protocol: as §1
Test [4] has as its target T3, Muscarinic acetylcholine receptor M4 (Homo sapiens, UniProt P08173).
T3 sequence (P08173 whole entry): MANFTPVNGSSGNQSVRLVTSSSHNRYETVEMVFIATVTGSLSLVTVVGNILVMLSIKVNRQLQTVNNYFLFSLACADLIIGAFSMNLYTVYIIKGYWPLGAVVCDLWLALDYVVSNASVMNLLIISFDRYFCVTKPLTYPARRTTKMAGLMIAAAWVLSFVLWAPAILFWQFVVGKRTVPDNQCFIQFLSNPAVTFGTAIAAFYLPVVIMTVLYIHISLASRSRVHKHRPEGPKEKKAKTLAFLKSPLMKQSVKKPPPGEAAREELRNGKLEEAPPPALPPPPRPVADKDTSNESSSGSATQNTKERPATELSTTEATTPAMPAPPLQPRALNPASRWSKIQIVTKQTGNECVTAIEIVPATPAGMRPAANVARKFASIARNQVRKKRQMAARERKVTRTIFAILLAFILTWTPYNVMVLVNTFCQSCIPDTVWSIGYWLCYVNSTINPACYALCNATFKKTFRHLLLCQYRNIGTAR
Description: Displacement of [3H]-NMS from human muscarinic M4 receptor expressed in CHO-K9 cells after 3 hrs by microbeta2 scintillation counting method. The essentials:
as §1

Test [5] concerns the target T4, Muscarinic acetylcholine receptor M5 (Homo sapiens, UniProt P08912).
T4 sequence (P08912 whole entry): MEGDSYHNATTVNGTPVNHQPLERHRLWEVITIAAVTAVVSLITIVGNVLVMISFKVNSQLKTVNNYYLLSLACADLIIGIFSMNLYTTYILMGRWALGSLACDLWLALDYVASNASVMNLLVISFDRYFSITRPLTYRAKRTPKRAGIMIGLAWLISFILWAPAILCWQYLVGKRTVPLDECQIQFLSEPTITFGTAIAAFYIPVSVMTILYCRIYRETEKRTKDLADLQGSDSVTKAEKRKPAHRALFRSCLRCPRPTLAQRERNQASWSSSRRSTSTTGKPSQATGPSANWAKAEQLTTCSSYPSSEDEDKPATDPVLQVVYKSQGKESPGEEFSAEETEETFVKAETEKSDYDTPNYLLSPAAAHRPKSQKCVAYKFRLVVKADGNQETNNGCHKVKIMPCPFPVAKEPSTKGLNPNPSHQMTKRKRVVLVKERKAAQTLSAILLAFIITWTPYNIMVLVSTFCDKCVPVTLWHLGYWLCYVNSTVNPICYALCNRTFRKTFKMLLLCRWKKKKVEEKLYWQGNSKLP
Description: Displacement of [3H]-NMS from human muscarinic M5 receptor expressed in CHO-K9 cells after 3 hrs by microbeta2 scintillation counting method. The essentials:
as §1

The target of test [6] is Muscarinic acetylcholine receptors; M1 & M2 (Homo sapiens) (UniProt P11229+P08172). Description: Selectivity ratio of Ki for human muscarinic M1 receptor expressed in CHO-K9 cells to Ki for human muscarinic M2 receptor expressed in CHO-K9 cells. The essentials: (§2)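 Ratio of mean Ki values. Each Ki came from an individual [3H]NMS competition experiment at the given CHO-hMxR subtype, converting IC50 to Ki by Cheng-Prusoff before averaging.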

In test [7] the target is Muscarinic acetylcholine receptors; M2 & M3 (Homo sapiens) (UniProt P20309+P08172). Description: Selectivity ratio of Ki for human muscarinic M3 receptor expressed in CHO-K9 cells to Ki for human muscarinic M2 receptor expressed in CHO-K9 cells. A digest of the protocol: as §2
In test [8] the target is Muscarinic acetylcholine receptor M2 and M4 (Homo sapiens) (UniProt P08173+P08172). Description: Selectivity ratio of Ki for human muscarinic M4 receptor expressed in CHO-K9 cells to Ki for human muscarinic M2 receptor expressed in CHO-K9 cells. A digest of the protocol:
as §2

The target of test [9] is Muscarinic acetylcholine receptor M2 and M5 (Homo sapiens) (UniProt P08172+P08912). Description: Selectivity ratio of Ki for human muscarinic M5 receptor expressed in CHO-K9 cells to Ki for human muscarinic M2 receptor expressed in CHO-K9 cells. The essentials: as §2

As a reminder, the Ki is a dissociation constant, usually derived from enzyme kinetics or from competition with a known ligand.

Chain of Muscarinic acetylcholine receptor M3 (P20309 whole entry): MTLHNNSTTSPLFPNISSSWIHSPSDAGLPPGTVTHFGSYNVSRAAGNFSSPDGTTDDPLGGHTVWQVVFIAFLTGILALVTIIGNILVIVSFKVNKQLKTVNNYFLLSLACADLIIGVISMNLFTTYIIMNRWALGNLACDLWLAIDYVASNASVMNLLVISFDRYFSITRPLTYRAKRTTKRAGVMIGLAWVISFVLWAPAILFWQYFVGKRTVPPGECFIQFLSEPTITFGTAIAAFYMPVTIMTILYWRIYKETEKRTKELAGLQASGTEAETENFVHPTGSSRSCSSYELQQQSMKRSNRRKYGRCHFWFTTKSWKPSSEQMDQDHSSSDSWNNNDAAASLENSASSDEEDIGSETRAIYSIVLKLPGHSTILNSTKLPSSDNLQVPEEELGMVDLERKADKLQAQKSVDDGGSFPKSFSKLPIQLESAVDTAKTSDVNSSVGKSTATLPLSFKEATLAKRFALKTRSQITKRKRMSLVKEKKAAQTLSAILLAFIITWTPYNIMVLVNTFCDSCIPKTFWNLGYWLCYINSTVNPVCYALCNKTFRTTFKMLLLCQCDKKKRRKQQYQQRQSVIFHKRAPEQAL
Chain of Muscarinic acetylcholine receptors; M2 & M3 (Homo sapiens) (P20309 whole entry, looked up, one chain of several): as the sequence (P20309 whole entry) above

With `CC(=O)N[C@@H](CCCNC(=N)N)C(=O)N[C@@H](CCCNC(=N)N)C(=O)NCCCCC1CCN(CC(=O)N2c3ccccc3NC(=O)c3ccccc32)CC1`, the Ki is 20 nM in test [1]; 1.7 nM in test [2]; 955 nM in test [3]; 29.5 nM in test [4]; 162 nM in [5]. Further, the Ratio Ki in test [6] stood at 12; in test [7], 710; in test [8] it was 19; in [9] it was 97.
`CC(=O)N[C@@H](CCCNC(=N)N)C(=O)NCCCCC1CCN(CC(=O)N2c3ccccc3NC(=O)c3ccccc32)CC1`: the Ki in test [1] is 97.7 nM; in [2], 11.2 nM; in [3], 1480 nM; in test [4] it was 148 nM; in [5], 977 nM. Besides, the Ratio Ki in test [6] was 8.4; in test [7], 140; in [8], 13; in [9], 86.
As to `CC(=O)N[C@@H](CCCCN)C(=O)N[C@@H](C)C(=O)N[C@@H](Cc1ccc(O)cc1)C(=O)NCCN1CCN(CCCCC2CCN(CC(=O)N3c4ccccc4NC(=O)c4ccccc43)CC2)CC1`, the Ki in test [1] is 1.26 nM; in [2], 0.174 nM; in test [3], 44.7 nM; in test [4], 1.26 nM; in test [5] it was 95.5 nM. The Ratio Ki is 8.3 in test [6], 240 in test [7], 8.1 in test [8] and 560 in test [9].
In the case of `CC(=O)N[C@@H](Cc1ccc(O)cc1)C(=O)N[C@@H](C)C(=O)N[C@@H](CCCCN)C(=O)NCCN1CCN(CCCCC2CCN(CC(=O)N3c4ccccc4NC(=O)c4ccccc43)CC2)CC1`, the Ki in test [1] is 2.34 nM; in test [2] it was 0.115 nM; in test [3], 28.2 nM; in test [4], 3.24 nM; in test [5] it was 29.5 nM. Besides, the Ratio Ki in test [6] turned out to be 22; in [7] it was 290; in test [8] it was 28; in test [9], 260.
Regarding `CC(=O)N[C@@H](Cc1c[nH]c2ccccc12)C(=O)N[C@@H](C)C(=O)N[C@@H](Cc1ccc(O)cc1)C(=O)NCCCCC1CCN(CC(=O)N2c3ccccc3NC(=O)c3ccccc32)CC1`, the inhibition constant (Ki) was 93.3 nM in test [1]; 20 nM in [2]; 1150 nM in test [3]; 37.2 nM in [4]; 120 nM in test [5]. Further, the Ratio Ki was 4.7 in test [6], 56 in test [7], 1.9 in test [8] and 6.2 in [9].
Take `CCC(=O)NCc1cc(C(=O)NCCN2CCC(N3CCC(n4c(=O)[nH]c5ccccc54)CC3)CC2)cc(C(=O)NCCN2CCN(CCCCC3CCN(CC(=O)N4c5ccccc5NC(=O)c5ccccc54)CC3)CC2)c1`: the Ratio Ki in test [6] came out at 7.6; in test [7], 78; in test [8], 7.4; in [9], 300.
Regarding `CC(=O)N[C@@H](CCCNC(=N)N)C(=O)N[C@@H](CCCCN)C(=O)NCCCCC1CCN(CC(=O)N2c3ccccc3NC(=O)c3ccccc32)CC1`, the Ki in [1] is 95.5 nM; in [2] it was 12 nM; in [3] it was 5500 nM; in [4] it was 257 nM; in [5] it was 501 nM. The Ratio Ki was found to be 6.5 in test [6], 400 in test [7], 17 in [8] and 39 in test [9].
Take `CC(=O)N[C@@H](CCCCN)C(=O)N[C@@H](Cc1ccc(O)cc1)C(=O)NCCCCC1CCN(CC(=O)N2c3ccccc3NC(=O)c3ccccc32)CC1`: the Ki in test [1] is 30.2 nM; in [2] it was 1.82 nM; in [3], 1620 nM; in [4], 10.7 nM; in test [5] it was 74.1 nM. The Ratio Ki in test [6] was determined as 17; in test [7], 720; in [8], 5.9; in [9], 43.
With `CC(=O)N[C@@H](Cc1c[nH]c2ccccc12)C(=O)N[C@@H](Cc1ccc(O)cc1)C(=O)NCCN1CCN(CCCCC2CCN(CC(=O)N3c4ccccc4NC(=O)c4ccccc43)CC2)CC1`, the inhibitory constant (Ki) in test [1] is 0.871 nM; in [2], 0.148 nM; in test [3] it was 13.5 nM; in [4], 1.07 nM; in test [5], 38.9 nM. For the same compound, the Ratio Ki worked out at 6.3 in test [6], 79 in test [7], 7 in test [8] and 220 in test [9].
Consider `CC(=O)N[C@@H](CCC(N)=O)C(=O)N[C@@H](C)C(=O)N[C@@H](CC(C)C)C(=O)NCCN1CCN(CCCCC2CCN(CC(=O)N3c4ccccc4NC(=O)c4ccccc43)CC2)CC1`, for which the Ki in test [1] is 2.95 nM; in test [2], 0.355 nM; in [3], 151 nM; in [4], 3.55 nM; in test [5] it was 240 nM. The Ratio Ki in [6] worked out at 8.4; in test [7], 440; in [8], 11; in [9], 710.
Turning to `CC(=O)N[C@@H](Cc1c[nH]c2ccccc12)C(=O)N[C@@H](Cc1ccc(O)cc1)C(=O)NCCCCC1CCN(CC(=O)N2c3ccccc3NC(=O)c3ccccc32)CC1`, the Ki was 155 nM in [1]; 33.1 nM in test [2]; 1580 nM in test [3]; 93.3 nM in test [4]; 58.9 nM in test [5]. In addition, the Ratio Ki came to 5 in [6], 46 in test [7], 2.8 in test [8] and 1.8 in test [9].

For the origin of these results see ChEMBL document CHEMBL4396879, “Conjugation of Short Peptides to Dibenzodiazepinone-Type Muscarinic Acetylcholine Receptor Ligands Determines M2R Selectivity” (J Med Chem, 2019).
